One assay relates to Gaeumannomyces tritici. The experiment in a line: Antimicrobial activity against Gaeumannomyces graminis var. tritici at <200 ppm. It counts as functional, organism-based. A digest of the protocol:
(§1)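 Antifungal test by the dialysis membrane overlay technique against the phytopathogenic fungus. Compounds were assessed at concentrations below 200 ppm.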

Another assay addresses T1, Endothelin-1 receptor (Rattus norvegicus, UniProt P26684).
T1 sequence (P26684 whole entry): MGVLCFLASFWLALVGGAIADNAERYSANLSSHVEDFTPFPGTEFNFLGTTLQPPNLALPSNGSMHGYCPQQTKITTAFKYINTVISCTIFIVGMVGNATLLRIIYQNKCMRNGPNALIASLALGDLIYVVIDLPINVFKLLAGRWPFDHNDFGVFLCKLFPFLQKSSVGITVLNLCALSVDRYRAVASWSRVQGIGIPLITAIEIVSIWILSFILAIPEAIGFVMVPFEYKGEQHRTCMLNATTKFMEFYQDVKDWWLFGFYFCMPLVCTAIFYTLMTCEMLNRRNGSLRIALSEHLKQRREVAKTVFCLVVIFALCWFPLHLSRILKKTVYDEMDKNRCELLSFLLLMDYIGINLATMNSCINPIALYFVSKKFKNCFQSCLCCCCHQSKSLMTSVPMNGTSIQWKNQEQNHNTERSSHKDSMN
The experiment in a line: Displacement of endothelin-1 from ETA receptor in rat A10 cells. It counts as cell-based.

A further assay has as its system Caenorhabditis elegans. The experiment in a line: Antinematodal activity against Caenorhabditis elegans after 16 to 24 hrs. It counts as functional. In short, it runs like this:
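Model nematode C. elegans exposed to compounds in a bioassay. Lethality was scored over 16-24 h and reported as the concentration in ppm lethal to 90% (LD90) or 50% (LD50) of worms.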

The subject of another assay is Rhizoctonia solani. The experiment in a line: Antimicrobial activity against Rhizoctonia solani at <200 ppm. It is filed as functional, organism-based. A digest of the protocol:
as §1

In the next assay the test system is Escherichia coli. The experiment in a line: Antimicrobial activity against Escherichia coli at <200 ppm. It is filed as functional, organism-based.

Converted amounts (≈) assume the structure as drawn. The source made the active and inactive calls. The rule behind the calls is not given here.

For orientation: IC50 means the midpoint of a concentration-inhibition curve. Read a low IC50 as greater potency. With `COC(=O)c1cc(O)cc(OC)c1Oc1cc(C)cc(O)c1C(=O)O` [ASTERRIC ACID], the outcome with Gaeumannomyces tritici, with Rhizoctonia solani and in the assay with Escherichia coli was inactive. The half-inhibitory concentration (IC50) on Endothelin-1 receptor came to 10 µM. This compound returned an LD90 in the assay on Caenorhabditis elegans of 50 ppm.
For the compound `COC(=O)c1cc(O)cc(OC)c1Oc1cc(C)cc(O)c1C(=O)OC` [METHYL ASTERRATE], the outcome in the assay with Gaeumannomyces tritici, with Rhizoctonia solani and with Escherichia coli was inactive. Further, the LD90 with Caenorhabditis elegans was 75 ppm.
Consider `COC(=O)c1cc(O)cc(OC)c1Oc1cc(C)c(Cl)c(O)c1C(=O)OC` [METHYL CHLOROASTERRATE], for which the outcome in the assay on Gaeumannomyces tritici, with Rhizoctonia solani and in the assay with Escherichia coli was inactive. Besides, the LC50 in the assay on Caenorhabditis elegans (Caenorhabditis elegans, read-out: LD50 (the source's name)) worked out at 100 µg/mL (≈ 252 µM).
Consider `COC(=O)c1cc(O)cc(OC)c1Oc1c(Cl)c(C)c(Cl)c(O)c1C(=O)OC` [METYL DICHLOROASTERRATE], for which the result with Gaeumannomyces tritici, in the assay with Rhizoctonia solani and in the assay on Escherichia coli was inactive. This compound also showed an LD90 in the assay with Caenorhabditis elegans of 75 ppm.
As for `COC(=O)c1cc(O)cc(OC)c1C(=O)c1c(O)cc(C)cc1O` [SULOCHRIN], the outcome with Gaeumannomyces tritici, in the assay with Rhizoctonia solani and in the assay with Escherichia coli was inactive. Moreover, in the assay on Caenorhabditis elegans, the LD90 is given as 50 ppm.

These data come from ChEMBL document CHEMBL1148102, “New chlorinated diphenyl ethers from an Aspergillus species” (J Nat Prod, 2002).
